Shown are actives, neighbours in structure and some others; about 2.1% of the full set was active somewhere.
STK33 inh: inhibitors of human STK33 kinase; Q9BYT3; purified STK33, MBP phosphorylation, ADP-Glo luminescence; inhibition, % at 10 µM; 0.073% of 320,000 active; AID 2661;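 active = inhibition at or above 25%, using the most active replicate where run in duplicate; inactive = inhibition below 25%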
Target sequence (Q9BYT3 whole entry, looked up): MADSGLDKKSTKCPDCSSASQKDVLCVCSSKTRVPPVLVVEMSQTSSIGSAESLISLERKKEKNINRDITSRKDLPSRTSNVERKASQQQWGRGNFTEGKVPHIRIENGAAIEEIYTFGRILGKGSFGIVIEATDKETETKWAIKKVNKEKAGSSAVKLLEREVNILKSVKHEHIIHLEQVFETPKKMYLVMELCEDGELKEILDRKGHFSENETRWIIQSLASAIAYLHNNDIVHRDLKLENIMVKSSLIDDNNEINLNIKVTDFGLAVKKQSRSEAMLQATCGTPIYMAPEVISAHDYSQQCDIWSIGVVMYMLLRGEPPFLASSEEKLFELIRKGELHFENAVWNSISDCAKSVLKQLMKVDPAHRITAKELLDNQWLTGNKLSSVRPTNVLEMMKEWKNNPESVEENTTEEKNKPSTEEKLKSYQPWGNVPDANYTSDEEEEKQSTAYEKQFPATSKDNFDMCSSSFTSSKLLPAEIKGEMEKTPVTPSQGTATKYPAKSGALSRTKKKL
MEKK2mut PB1 HTS: signal of MEK5 binding to mutant human MEKK2 PB1 domain; bead flow cytometry, Alexa488-MEK5 binding to MEKK2 mutant; percent response, % at 10 µM; 0.35% of 290,000 active; AID 1530; in the data active = percent response above about 24%, passing the limit was not always enough
MEKK2 WT-MEK5: raises or lowers MEK5 binding to wildtype human MEKK2 PB1 domain. Q9Y2U5. bead flow cytometry, Alexa488-MEK5 binding to MEKK2 WT; actives lie on both sides. binding response (% of control), % at 10 µM. 1.1% of 290,000 active. AID 1531; in the data active = binding response below about 67% or above about 130%
MEKK3 PB1 HTS: MEKK3-MEK5 PB1 interaction, increase or decrease. binding response (% of control), % at 10 µM. Q99759. 1.4% of 290,000 active. AID 1529. bead-based flow cytometry, Alexa488-MEK5 binding to MEKK3; actives lie on both sides; 0 = blocked by unlabeled MEK5, 100 = vehicle;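 active = binding response more than 3 SD above or below the average of its plate-row segment, actives on both sides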;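 note: Alexa488 bead fluorescence after subtracting the streptavidin-only scavenger bead signal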
GSK3 alpha inh: human GSK-3 alpha kinase inhibition; P49840; ADP-Glo luminescence, 60 min; inhibition, % at 10 µM; 0.1% of 320,000 active;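 active = more than half of replicates show inhibition above 20%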;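 note: GST-tagged GSK-3 alpha with peptide substrate and 25 µM ATP; 0% = DMSO neutral wells and 100% = GW8510 positive control wells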
GSK3B inh: blocks human GSK3beta kinase activity; 0.038% of 300,000 active; activity score (negative = inhibition), % at 10 µM; AID 2097; P49841; GST-GSK3beta kinase, ADP-Glo luminescence, 60 min; active compounds read low;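 active = more than half of replicate wells score below -50%, meaning over 50% inhibition versus plate controls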;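 note: 0% = median DMSO wells and -100% = median GW8510 positive control wells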
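test system = GST-tagged human GSK3beta kinase, cell-free | reagent = 25 µM ATP with peptide substrate | dosing = one dose of 10 µM per compound | schedule = 60 min reaction, RT | detection = luminescent ADP-Glo measurement of ADP formed | control set = DMSO neutral wells and GW8510 at 20 µM as positive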
MEKK2wt confirm: raises or lowers MEK5 binding to wildtype human MEKK2, retest; bead flow cytometry, Alexa488-MEK5 binding to MEKK2 WT; actives lie on both sides; 2.4% of 5,900 active; binding response (% of control), % at 10 µM; shares compounds with MEKK3 PB1 HTS; in the data active = binding response below about 16% or above about 210%; inactive = in between
MEKK2mut confirm: signal of MEK5 binding to mutant human MEKK2, retest; shares compounds with MEKK3 PB1 HTS; bead flow cytometry, Alexa488-MEK5 binding to MEKK2 mutant; percent response, % at 10 µM; 2% of 5,900 active; AID 1893; in the data active = percent response mostly above about 71%, no sharp cut-off; inactive = mostly below about 38%;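 note: higher means compound restores mutant binding toward wildtype level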
MEKK3-MEK5 inh: confirmation of inhibitors of MEK5 binding to human MEKK3; shares compounds with MEKK3 PB1 HTS; bead flow cytometry, Alexa488-MEK5 binding to MEKK3; active compounds read low; binding response (% of control), % at 10 µM; 1.8% of 5,900 active;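 active = binding response below 72% of control, or above a set upper limit, though filed actives all read lower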;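 note: 100% = DMSO only wells and 0% = binding blocked by excess unlabeled MEK5; lower values mean stronger disruption of MEK5 binding to MEKK3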
Active calls of the source: *; . = no result given; [ ] = dose if it differs, or a comment.

SMILES	STK33 inh	MEKK2mut PB1 HTS	MEKK2 WT-MEK5	MEKK3 PB1 HTS	GSK3 alpha inh	GSK3B inh	MEKK2wt confirm	MEKK2mut confirm	MEKK3-MEK5 inh
CC(C)(C)Nc1nc(Oc2ccc(=O)[nH]n2)nc(N2CCOCC2)n1	-1	-2	88	75*[inhibitor]	3	-4	104	0	101
COc1cc(C2Nc3ccccc3NC3=C2C(=O)CC(C)(C)C3)cc(OC)c1OC (stereo not given)	0	24*	108	108	1	-2	103	-5	100
CSCCC(NC(=O)c1cccc([N+](=O)[O-])c1)c1nc2ccccc2[nH]1 (stereo not given)	-3	-1	100	99	-1	3	.	.	.
Cc1c(NC(=O)CSCc2c(F)cccc2Cl)c(=O)n(-c2ccccc2)n1C	-1	-1	97	98	3	3	.	.	.
CCCCC1(CC(=O)OC)C(=O)N(c2ccccc2)N(c2ccccc2)C1=O	0	2	107	138*	-3	2	102	-6	103
CCN(CC)S(=O)(=O)c1ccc(N2CCOCC2)c(NC(=O)c2cc(=O)[nH]c3ccccc23)c1	10	-9	86	69*[inhibitor]	-14	0	108	9	105
COCCNCC(O)CON=C1c2ccccc2-c2ccccc21 (stereo not given)	-1	11	120	106	0	-1	.	.	.
CC(C)CNC(=O)C1Nc2ccc(C(F)(F)F)cc2C2C=CCC12 (stereo not given)	1	0	103	100	-1	5	.	.	.
CCOC(=O)c1nc2ccccc2nc1C	-2	0	108	143*	-2	2	103	8	102
O=c1[nH]ccc2c(O)cccc12	4	.	92	96	1	1	.	.	.
Cc1ccc(CN2C(=O)CCC2C(=O)NCC2CCCO2)cc1 (stereo not given)	0	2	100	98	-1	-9	.	.	.
CCCCNC(=S)Nc1ccc2cn[nH]c2c1	.	6	108	108	.	1	.	.	.
c1ccc(-c2ccc(-c3ccncn3)cc2)cc1	-1	.	.	.	2	-3	.	.	.
Cc1ccc(N(CC(=O)NCCSc2nc3ccccc3s2)S(=O)(=O)c2ccccc2)c(C)c1	-1	0	105	150*	0	5	105	6	108
COc1cc2ccccc2cc1C(=O)Nc1sc2c(c1C(N)=O)CCN(C(C)C)C2	1	29*	150*	107	1	-1	170	42	110
S=C(Nc1ccc(Cl)cc1)Nc1cccc2cnccc12	6	-1	90	92	5	-2	.	.	.
Cc1ccc(NC(=S)NN(C)c2cc(C)nc(C)n2)cc1	0	1	107	129*	1	-1	99	1	100
CCn1cc(Br)c(C(=O)Nc2cccc(Cl)c2)n1	-1	-39	-5.0*[inhibitor]	0.0*[inhibitor]	0	-6	97	-5	95
OC(CNCc1ccco1)Cn1c2ccc(Br)cc2c2cc(Br)ccc21 (stereo not given)	-2	47*	216*	111	-2	0	184	41	98
CC(=O)c1oc2ccccc2c1NC(=O)CN1CCCCC1	2	-2	3.0*[inhibitor]	4.0*[inhibitor]	1	4	105	6	105
Cc1ccsc1C(=O)OCC(=O)Nc1ccc(Cl)cn1	2	.	.	.	21	.	.	.	.
NC1=NC[C@@H](Cc2ccc(O)cc2)N1CCc1cc(C(F)(F)F)cc(C(F)(F)F)c1	0	8	120	115	1	-4	.	.	.
Cc1cccn2c(=O)nc(SCC(=O)NCc3ccccc3)nc12	0	.	.	.	-2	-4	.	.	.
COc1ccc(C(=O)NNC(=O)CSc2nnc(-c3cccnc3)o2)cc1	1	-4	102	114	-2	-1	.	.	.
CCOc1ccc(NS(=O)(=O)c2ccc(C(=O)NNC(=O)c3ccccc3O)cc2)cc1	3	.	.	.	-1	.	.	.	.
SMILES	STK33 inh	MEKK2mut PB1 HTS	MEKK2 WT-MEK5	MEKK3 PB1 HTS	GSK3 alpha inh	GSK3B inh	MEKK2wt confirm	MEKK2mut confirm	MEKK3-MEK5 inh
O=C(CCn1cnc2ccccc2c1=O)Nc1nc(-c2ccc(Br)cc2)cs1	0	0	87	95	-2	0	.	.	.
Brc1ccc2ncnc(NCc3ccco3)c2c1	7	-3	102	105	5	1	.	.	.
Cc1cc(-c2cc(C(=O)Nc3ccccc3)on2)nc(NCC2CC2)n1	-1	3	107	103	-2	10	.	.	.
O=S(=O)(c1ccc2ccccc2c1)N1CCN(S(=O)(=O)c2c(F)cccc2F)CC1	0	.	.	.	-1	.	.	.	.
CCN(CC)CCn1c2c(c(SCC(=O)Nc3ccccc3Cl)nc1=O)CCC2	-1	.	.	.	-2	-4	.	.	.
CCOc1cccc2c1OC(c1cc(OC)c(OC)c(OC)c1)N1N=C(c3ccc(C)o3)CC21 (stereo not given)	0	8	6.0*	15*[inhibitor]	-46	1	93	-9	100
COc1cc(NC(=O)CN(C)Cc2cccc(F)c2)c(C)cc1[N+](=O)[O-]	0	0	112	128*	-7	-4	104	-2	104
COc1cccc(NC(=S)NN2C(C)CCCC2C)c1 (stereo not given)	-1	1	107	132*	-2	-2	109	-1	104
C/C=C/c1ccc(OCC(O)CNCC(c2ccc(OC)cc2)N(C)C)c(OC)c1 (stereo not given)	1	19	146*	111	1	3	120	7	101
Cc1noc(C)c1S(=O)(=O)Nc1ccc2c(c1)C(=O)N([C@H](C)CO)C[C@H](C)[C@@H](CN(C)C(=O)NC1CCCCC1)O2	0	.	.	.	0	.	.	.	.
COc1ccc(C2NC(=O)NC(C)=C2C(=O)OCC2CCCCC2)cc1OC (stereo not given)	-1	12	104	108	1	0	.	.	.
COc1ccc(OC)c(NC(=O)c2cc3ccccc3cc2OC)c1	-1	28*	106	103	-2	5	109	4	104
